ChEMBL document CHEMBL1649469, “Pharmacokinetics of nikkomycin Z after single rising oral doses” (Antimicrob Agents Chemother, 2009)

What was measured:
[1] = Cmax in healthy human at 2000 […], po administered as single dose measured after 72 hrs by HPLC method; assay type: ADME, organism-based; parameters: route oral; details: in vivo
In short: (§1)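 Healthy fasting male volunteers, two groups of six, each given two of three single oral capsule doses plus a random placebo, with a 2-week washout. About 12 blood samples were taken over 24 h, then at 48 and 72 h. Plasma was assayed by validated HPLC-UV (LLOQ 48 ng/ml). Noncompartmental analysis: Cmax/Tmax observed, AUC0-t* by linear trapezoid, λz from the terminal log-linear phase, AUC0-∞ = AUC0-t* + C*/λz.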

[2] = Tmax in healthy human at […], po administered as single dose measured after 72 hrs by HPLC method; assay type: ADME, organism-based; parameters: route oral; details: in vivo; in short: as §1
[3] = Tmax in healthy human at 500 […], po administered as single dose measured after 72 hrs by HPLC method; assay type: ADME, organism-based; parameters: route oral; details: in vivo; in short: as §1
[4] = Tmax in healthy human at 1000 […], po administered as single dose measured after 72 hrs by HPLC method; assay type: ADME, organism-based; parameters: route oral; details: in vivo; in short: as §1
[5] = Tmax in healthy human at 1500 […], po administered as single dose measured after 72 hrs by HPLC method; assay type: ADME, organism-based; parameters: route oral; details: in vivo; in short: as §1
[6] = AUC (0 to t) in healthy human at 1500 […], po administered as single dose measured after 72 hrs by HPLC method; assay type: ADME, organism-based; parameters: time < 72 hr, route oral; details: plasma; in short: as §1
[7] = AUC (0 to t) in healthy human at 1750 […], po administered as single dose measured after 72 hrs by HPLC method; assay type: ADME, organism-based; parameters: time < 72 hr, route oral; details: plasma; in short: as §1
[8] = AUC (0 to t) in healthy human at 2000 […], po administered as single dose measured after 72 hrs by HPLC method; assay type: ADME, organism-based; parameters: time < 72 hr, route oral; details: plasma; in short: as §1
[9] = AUC (0 to infinity) in healthy human at […], po administered as single dose measured after 72 hrs by HPLC method; assay type: ADME, organism-based; parameters: time infinity, route oral; details: plasma; in short: as §1
[10] = AUC (0 to infinity) in healthy human at 500 […], po administered as single dose measured after 72 hrs by HPLC method; assay type: ADME, organism-based; parameters: time infinity, route oral; details: plasma; in short: as §1
[11] = Relative bioavailability based on AUC (0 to infinity) in healthy human at 1750 […], po administered as single dose by HPLC method; assay type: ADME, organism-based; details: in vivo
In short: (§2)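 Relative bioavailability is AUC0-∞ at the test dose relative to the group's reference dose: 250 mg for group 1 (1,000 and 1,750 mg), 500 mg for group 2 (1,500 and 2,000 mg). Same volunteers, single oral doses, plasma sampling to 72 h and HPLC-UV assay as above.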

[12] = Relative bioavailability based on AUC (0 to infinity) in healthy human at 1500 […], po administered as single dose by HPLC method; assay type: ADME, organism-based; details: in vivo; in short: as §2
[13] = Relative bioavailability based on AUC (0 to infinity) in healthy human at 2000 […], po administered as single dose by HPLC method; assay type: ADME, organism-based; details: in vivo; in short: as §2
[14] = Oral clearance in healthy human at 250 to 2000 […] administered as single dose by HPLC method; assay type: ADME, organism-based; details: in vivo
In short: (§3)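 Population PK model: one compartment, first-order absorption with lag time, first-order elimination, fitted to plasma HPLC concentrations from single oral doses of 250–2,000 mg in healthy fasting men. F for 250–500 mg was fixed at 1, and doses of 1,500–2,000 mg were assumed to share one F. Posterior predictive check used.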

Homo sapiens [15] = assay: Volume of distribution in healthy human at 250 to 2000 […], po administered as single dose by HPLC method; assay type: ADME, organism-based; parameters: route oral; details: in vivo; in short: as §3
Homo sapiens [16] = assay: Absorption time lag in healthy human at 250 to 2000 […], po administered as single dose by HPLC method; assay type: ADME, organism-based; parameters: route oral; details: in vivo; in short: as §3
[17] = Relative bioavailability in healthy human at 1000 […], po administered as single dose by HPLC method; assay type: ADME, organism-based; details: in vivo; in short: as §3
[18] = Relative bioavailability in healthy human at 1500 to 2000 […], po administered as single dose by HPLC method; assay type: ADME, organism-based; details: in vivo; in short: as §3
Homo sapiens [19] = assay: Toxicity in healthy human assessed as occurrence of headache at […], po administered as single dose; assay type: organism-based; parameters: route oral; details: in vivo
Homo sapiens [20] = assay: Toxicity in healthy human assessed as occurrence of dizziness at […], po administered as single dose; assay type: organism-based; parameters: route oral; details: in vivo
Homo sapiens [21] = assay: Hepatotoxicity in healthy human assessed as elevated bilirubin level at 1000 […], po administered as single dose after 72 hrs; assay type: toxicity, organism-based; parameters: route oral; details: in vivo
Homo sapiens [22] = assay: Hepatotoxicity in healthy human assessed as elevated alkaline phosphatase level at 1000 […], po administered as single dose after 72 hrs; assay type: toxicity, organism-based; parameters: route oral; details: in vivo
Homo sapiens [23] = assay: Hepatotoxicity in healthy human assessed as elevated aspartate transaminase level at 1000 […], po administered as single dose after 72 hrs; assay type: toxicity, organism-based; parameters: route oral; details: in vivo
Homo sapiens [24] = assay: Hepatotoxicity in healthy human assessed as elevated bilirubin level at 1000 […], po administered as single dose after 7 days post dosing; assay type: toxicity, organism-based; parameters: route oral; details: in vivo, 168 h
Homo sapiens [25] = assay: Hepatotoxicity in healthy human assessed as elevated bilirubin level at 1000 […], po administered as single dose after 48 hrs; assay type: toxicity, organism-based; parameters: route oral; details: in vivo
Homo sapiens [26] = assay: Hepatotoxicity in healthy human assessed as elevated alkaline phosphatase level at 1000 […], po administered as single dose after 48 hrs; assay type: toxicity, organism-based; parameters: route oral; details: in vivo
Homo sapiens [27] = assay: Hepatotoxicity in healthy human assessed as elevated aspartate transaminase level at 1000 […], po administered as single dose after 48 hrs; assay type: toxicity, organism-based; parameters: route oral; details: in vivo
[28] = Cmax in healthy human at 250 mg, po administered as single dose measured after 72 hrs by HPLC method; details: in vivo
[29] = Cmax in healthy human at 500 mg, po administered as single dose measured after 72 hrs by HPLC method; details: in vivo
[30] = Cmax in healthy human at 1000 mg, po administered as single dose measured after 72 hrs by HPLC method; details: in vivo
[31] = Cmax in healthy human at 1500 mg, po administered as single dose measured after 72 hrs by HPLC method; details: in vivo
[32] = Cmax in healthy human at 1750 mg, po administered as single dose measured after 72 hrs by HPLC method; details: in vivo
[33] = Tmax in healthy human at 1750 mg, po administered as single dose measured after 72 hrs by HPLC method; details: in vivo
[34] = Tmax in healthy human at 2000 mg, po administered as single dose measured after 72 hrs by HPLC method; details: in vivo
[35] = AUC (0 to t) in healthy human at 250 mg, po administered as single dose measured after 72 hrs by HPLC method; details: plasma
[36] = AUC (0 to t) in healthy human at 500 mg, po administered as single dose measured after 72 hrs by HPLC method; details: plasma
[37] = AUC (0 to t) in healthy human at 1000 mg, po administered as single dose measured after 72 hrs by HPLC method; details: plasma
[38] = Terminal half life in healthy human at 250 mg, po administered as single dose measured after 72 hrs by HPLC method; details: in vivo, read-out: beta t1/2 (converted)
[39] = Terminal half life in healthy human at 500 mg, po administered as single dose measured after 72 hrs by HPLC method; details: in vivo, read-out: beta t1/2 (converted)
[40] = Terminal half life in healthy human at 1000 mg, po administered as single dose measured after 72 hrs by HPLC method; details: in vivo, read-out: beta t1/2 (converted)
[41] = Terminal half life in healthy human at 1500 mg, po administered as single dose measured after 72 hrs by HPLC method; details: in vivo, read-out: beta t1/2 (converted)
[42] = Terminal half life in healthy human at 1750 mg, po administered as single dose measured after 72 hrs by HPLC method; details: in vivo, read-out: beta t1/2 (converted)
[43] = Terminal half life in healthy human at 2000 mg, po administered as single dose measured after 72 hrs by HPLC method; details: in vivo, read-out: beta t1/2 (converted)
[44] = AUC (0 to infinity) in healthy human at 1000 mg, po administered as single dose measured after 72 hrs by HPLC method; details: plasma
[45] = AUC (0 to infinity) in healthy human at 1500 mg, po administered as single dose measured after 72 hrs by HPLC method; details: plasma
[46] = AUC (0 to infinity) in healthy human at 1750 mg, po administered as single dose measured after 72 hrs by HPLC method; details: plasma
[47] = AUC (0 to infinity) in healthy human at 2000 mg, po administered as single dose measured after 72 hrs by HPLC method; details: plasma
[48] = First-order absorption rate constant in healthy human at 250 to 2000 mg, po administered as single dose by HPLC method; details: in vivo

## C[C@@H]([C@H](N)C(=O)N[C@H](C(=O)O)[C@H]1O[C@@H](n2ccc(=O)[nH]c2=O)[C@H](O)[C@@H]1O)[C@H](O)c1ccc(O)cn1 [NIKKOMYCIN]
[1]
  Cmax: 6420 ng/mL
[2]
  Tmax: 2 h
[3]
  Tmax: 3 h
[4]
  Tmax: 4 h
[5]
  Tmax: 2 h
[6]
  AUC(0-t) at 72 h: 30300 ng·h/mL
[7]
  AUC(0-t) at 72 h: 37400 ng·h/mL
[8]
  AUC(0-t) at 72 h: 40200 ng·h/mL
[9]
  AUC(0-inf): 11600 ng·h/mL
[10]
  AUC(0-inf): 24600 ng·h/mL
[11]
  bioavailability: 47%
[12]
  bioavailability: 41%
[13]
  bioavailability: 41%
[14]
  CL/F: 367 mL/min
Homo sapiens [15]
  Vd: 41.5 L
Homo sapiens [16]
  Tlag: 0.695 h
[17]
  bioavailability: 61.6%
[18]
  bioavailability: 43.9%
Homo sapiens [19]
  Activity: Toxic
Homo sapiens [20]
  Activity: Toxic
Homo sapiens [21]
  Activity: Toxic
Homo sapiens [22]
  Activity: Toxic
Homo sapiens [23]
  Activity: Toxic
Homo sapiens [24]
  Activity: Non-toxic
Homo sapiens [25]
  Activity: Non-toxic
Homo sapiens [26]
  Activity: Non-toxic
Homo sapiens [27]
  Activity: Non-toxic
[28]
  Cmax: 2210 ng/mL
[29]
  Cmax: 3990 ng/mL
[30]
  Cmax: 5140 ng/mL
[31]
  Cmax: 4850 ng/mL
[32]
  Cmax: 6440 ng/mL
[33]
  Tmax: 4 h
[34]
  Tmax: 4 h
[35]
  AUC(0-t) at 72 h: 11300 ng·h/mL
[36]
  AUC(0-t) at 72 h: 24300 ng·h/mL
[37]
  AUC(0-t) at 72 h: 32100 ng·h/mL
[38]
  half-life: 2.53 h
[39]
  half-life: 2.22 h
[40]
  half-life: 2.06 h
[41]
  half-life: 2.21 h
[42]
  half-life: 2.12 h
[43]
  half-life: 2.09 h
[44]
  AUC(0-inf): 32500 ng·h/mL
[45]
  AUC(0-inf): 30600 ng·h/mL
[46]
  AUC(0-inf): 37900 ng·h/mL
[47]
  AUC(0-inf): 40700 ng·h/mL
[48]
  Ka: 0.000113 s⁻¹
